Reference: ChEMBL document CHEMBL1142402, “Synthesis of curcumin mimics with multidrug resistance reversal activities” (Bioorg Med Chem, 2008)
pIC50: −log10 of the molar value. Calls of active or inactive are those of the source. The calls are words filed in the database; no cut-off is given here.

Assays:
[1] = Cytotoxicity against multidrug resistant P-gp expressing human KBV20C cells assessed as cell viability at 10 uM after 48 hrs by MTS assay; format: functional; details: read-out: Activity
Summary of the method: (§1)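 KB (P-gp-negative) and KBV20C (P-gp-expressing) cells were grown in RPMI 1640 with 10% FBS and 1% penicillin/streptomycin. KBV20C cells were maintained with 20 nM vincristine. Cells were exposed to each compound at 10 µM for 48 h. Viability (%) was read by MTS. Values are means ± standard deviation of three experiments.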

KB [2] = assay: Cytotoxicity against human KB cells assessed as cell viability at 10 uM after 48 hrs by MTS assay; format: functional; details: read-out: Activity; summary of the method: as §1
[3] = Cytotoxicity against multidrug resistant P-gp expressing human KBV20C cells assessed as cell viability in presence of paclitaxel by MTS assay; format: functional, cell-based
[4] = Cytotoxicity against multidrug resistant P-gp expressing human KBV20C cells assessed as cell viability in presence of vincristine by MTS assay; format: functional, cell-based
KBV20C = assay: Inhibition of Pgp in multidrug resistant human KBV20C cells assessed as increase in intracellular accumulation of Rh123; format: cell-based
Summary of the method: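 They were then incubated a further 3 h with Rh123 and washed with PBS. Mean intracellular Rh123 fluorescence was measured by flow cytometry and expressed relative to control. Values are means ± SD of three independent experiments, compared by Student's t-test.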

[5] = Cytotoxicity against multidrug resistant P-gp expressing human KBV20C cells assessed as cell viability after 48 hrs by MTS assay; format: functional, cell-based
KB [6] = assay: Cytotoxicity against human KB cells assessed as cell viability after 48 hrs by MTS assay; format: functional, cell-based

Structure (SMILES) | viability at 10 µM [1] [%] | viability at 10 µM (KB [2]) [%] | pIC50 [3] | pIC50 [4] | Activity (KBV20C) | pIC50 [5] | pIC50 (KB [6])
COc1cc(/C=C/C(=O)c2cccc(NC(=O)c3ccco3)c2)ccc1O | 77.6 | 60.2 | 6.68 | 5.84 |  |  | 
CCOC(=O)C(=O)Nc1cccc(C(=O)/C=C/c2ccc(O)c(OC)c2)c1 | 103 | 84.7 | 5.96 | 5.48 |  |  | 
COc1ccc(CCN(C)CCC[C@](C#N)(c2ccc(OC)c(OC)c2)C(C)C)cc1OC |  |  |  |  | Active |  | 
CC[C@]1(O)C[C@H]2CN(CCc3c([nH]c4ccccc34)[C@@](C(=O)OC)(c3cc4c(cc3OC)N(C=O)[C@H]3[C@@](O)(C(=O)OC)[C@H](OC(C)=O)[C@]5(CC)C=CCN6CC[C@]43[C@@H]65)C2)C1 [VINCRISTINE] |  |  |  |  |  | 5.24 | 8.10
COc1cc(/C=C/C(=O)c2cccc(NC(C)=O)c2)ccc1O | 92.4 | 98.2 | 6.14 | 5.90 |  |  | 
COc1cc(/C=C/C(=O)c2cccc(NC(=O)c3ccc(Cl)cc3)c2)ccc1O | 96.6 | 95.7 | 7.20 | 6.32 | Active |  | 
COc1cc(/C=C/C(=O)c2cccc(N)c2)ccc1O | 99.4 | 97.6 | 6.08 | 5.90 |  |  | 
COc1cc(/C=C/C(=O)c2cccc(NC(=O)C(C)C)c2)ccc1O | 67.7 | 67.5 | 6.62 | 5.53 |  |  | 
COc1cc(/C=C/C(=O)c2cccc(NC(=O)c3c(Cl)cccc3Cl)c2)ccc1O | 75.3 | 93.7 | 7.00 | 5.91 |  |  | 
COc1cc(/C=C/C(=O)c2cccc(NC(=O)c3ccc(Cl)c(Cl)c3)c2)ccc1O | 72.6 | 78.3 | 7.59 | 6.07 | Active |  | 
COc1cc(/C=C/C(=O)c2cccc(NC(=O)c3ccccc3)c2)ccc1O | 85.5 | 89.5 | 6.38 | 5.42 |  |  | 
COc1cc(/C=C/C(=O)c2cccc(NC(=O)c3ccc(Cl)cc3Cl)c2)ccc1O | 94.6 | 98.3 | 7.35 | 6.14 |  |  | 
COc1cc(/C=C/C(=O)CC(=O)/C=C/c2ccc(O)c(OC)c2)ccc1O [CURCUMIN] | 93.1 | 89.2 | 6.38 | 6.09 |  |  | 
COc1cc(/C=C/C(=O)c2cccc(NC(=O)c3cccs3)c2)ccc1O | 83.6 | 74.7 | 6.74 | 5.85 |  |  | 
CC(=O)O[C@H]1C(=O)[C@@]2(C)[C@H]([C@H](OC(=O)c3ccccc3)[C@]3(O)C[C@H](OC(=O)[C@H](O)[C@@H](NC(=O)c4ccccc4)c4ccccc4)C(C)=C1C3(C)C)[C@]1(OC(C)=O)CO[C@@H]1C[C@@H]2O [PACLITAXEL] |  |  |  |  |  | 5.84 | 8.38
COC(=O)CC(=O)Nc1cccc(C(=O)/C=C/c2ccc(O)c(OC)c2)c1 | 106 | 72.9 | 6.49 | 5.42 |  |  | 
CCCC(=O)Nc1cccc(C(=O)/C=C/c2ccc(O)c(OC)c2)c1 | 80.8 | 77.1 | 6.68 | 5.54 |  |  | 
COc1cc(/C=C/C(=O)c2cccc(NC(=O)c3cc(Cl)cc(Cl)c3)c2)ccc1O | 70.3 | 68.7 | 7.66 | 6.39 | Active |  | 
